Results on ten compounds are retold here after publication PMC6970618 (Bioorganic & medicinal chemistry letters, 2018).

One data set concerns Vero cells. In words: Host Vero cell toxicity counter-read of the amastigote assay. The data set is classed as cell-based. A digest of the protocol:
(§1)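 Intracellular T. cruzi amastigotes cultured in Vero host cells, with the host Vero cells read in parallel. pEC50 is the mean of independent EC50 determinations: three or more ± standard deviation, or for some compounds two ± range.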

The test system of a further data set is T. cruzi amastigotes. The data set is described as follows: Intracellular T. cruzi amastigote assay in Vero cells. The data set is classed as cell-based, Trypanosoma cruzi. To be noted: for EC50: Trypanosoma cruzi, Vero; for Tc pEC50: T. cruzi amastigote cultures in Vero cells, mean of three or more EC50 determinations ± standard deviation. The procedure, abridged:
as §1

The target of a further data set is TcCYP51 (Trypanosoma cruzi, UniProt Q7Z1V1). The data set is described as follows: TcCYP51 counter-screen. The class given is biochemical, T. cruzi. The settings on record: for TcCYP51 inhibition: result in words. For orientation: The purpose of a counterscreen is to sort out artefacts and off-target activity.
In another data set the test system is T. cruzi. The data set is described as follows: T. cruzi cytostatic/cytocidal assay. The class given is cell-based, Trypanosoma cruzi. To be noted: cytocidal versus cytostatic behaviour.
Data set [1] is described as follows: Intrinsic clearance in mouse liver microsomes. The data set is classed as in vitro ADME. The settings on record: result in words. In general terms: Microsomes from liver hold many membrane-bound enzymes, among them those of drug oxidation.
The mark [2] stands for this setting: host Vero cells, mean of three or more EC50 determinations ± standard deviation.

“Also recorded” adds a separate entry of the source. Like-named read-outs stand apart in the source and are kept apart here.

TcCYP51, sequence (Q7Z1V1 whole entry): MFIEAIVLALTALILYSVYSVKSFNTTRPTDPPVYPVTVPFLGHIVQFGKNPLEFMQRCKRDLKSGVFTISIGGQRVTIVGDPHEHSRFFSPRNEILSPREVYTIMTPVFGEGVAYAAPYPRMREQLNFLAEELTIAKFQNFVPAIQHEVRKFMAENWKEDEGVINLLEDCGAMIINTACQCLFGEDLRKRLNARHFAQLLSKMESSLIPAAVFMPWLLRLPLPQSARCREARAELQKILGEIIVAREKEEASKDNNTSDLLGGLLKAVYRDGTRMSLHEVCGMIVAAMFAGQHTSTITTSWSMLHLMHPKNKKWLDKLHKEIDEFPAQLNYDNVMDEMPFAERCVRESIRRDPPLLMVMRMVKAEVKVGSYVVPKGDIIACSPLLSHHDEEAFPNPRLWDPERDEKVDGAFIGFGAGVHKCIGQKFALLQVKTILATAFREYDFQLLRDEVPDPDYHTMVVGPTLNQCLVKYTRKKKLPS

Regarding `COc1cc(OC)cc(C(=O)Nc2ccc(Nc3nc(C)cc(N(C)C)n3)cc2)c1` [Compound 1], the “Vero pEC50” value in the data set with Vero cells (Table 2: host Vero cells, mean of two EC50 determinations ± range (1, 4b: ± standard deviation from > 2 determinations)) was determined as 5.2 ± 0.3. For the same compound, the figures for the EC50 with T. cruzi amastigotes (read-out: pEC50 against T. cruzi parasites (converted)) and at TcCYP51 were 126 nM and over 10 µM, respectively. Further, the Cytocidal entry with T. cruzi is “cytocidal behavior”. Moreover, the “stability in mouse liver microsomes (MLM)” value in data set [1] is “stable”.

For the compound `COc1cc(Nc2nc(C)cc(N(C)C)n2)ccc1F` [Compound 4d], the “Vero pEC50” value in the data set with Vero cells (setting [2]) worked out at 4.5 ± 0.1. Also, the “Tc pEC50” value with T. cruzi amastigotes was 6.4 ± 0.3. For the same compound, the TcCYP51 inhibition entry on TcCYP51 is listed as “did not inhibit TcCYP51”. Also, the Cytocidal entry with T. cruzi is reported as “cytocidal”.

As to `Cc1cc(N(C)C)nc(Nc2ccc(C(=O)N3CCCCC3)cc2)n1` [Compound 5a], the “toxicity against the host cells” value in the data set with Vero cells (at the top concentration tested (50 μM)) is given as “no toxicity”. Besides, in the data set with T. cruzi amastigotes (read-out: Tc pEC50 (converted)), the EC50 is 2000 nM.

With `Cc1cc(N(C)C)nc(NCc2ccccc2)n1` [Compound 6a], the “Vero pEC50” value in the data set with Vero cells (setting [2]) is reported as under 4.3. Further, the “Tc pEC50” value in the data set with T. cruzi amastigotes was 5.5 ± 0.3. Besides, in the data set on T. cruzi amastigotes (read-out: Tc pEC50 (converted)), the EC50 is 3160 nM. The TcCYP51 inhibition entry on TcCYP51 is “did not inhibit TcCYP51”. In addition, the Cytocidal entry in the data set on T. cruzi is recorded as “cytocidal”.

For `Cc1cc(N(C)C)nc(NC2CCN(C(=O)Cc3ccc(F)cc3F)CC2)n1` [Compound 6e], the EC50 with T. cruzi amastigotes (read-out: Tc pEC50 (converted)) was 3160 nM.

In the case of `COc1cc(OC)cc(C(=O)N[C@H]2CC[C@H](Nc3nc(C)cc(N(C)C)n3)CC2)c1` [Compound 8b], at TcCYP51, the TcCYP51 inhibition result is recorded as “no activity versus TcCYP51”. Besides, the Cytocidal result in the data set with T. cruzi is reported as “cytocidal”.

Turning to `COc1cc(Nc2nc(C)cc(N3CCCC3)n2)ccc1F` [Compound 13b], the EC50 with T. cruzi amastigotes (read-out: Tc pEC50 (converted)) was 316 nM.

Regarding `COc1cc(Nc2cc(C)nc(NCc3ccccc3)n2)ccc1F` [Compound 17c], the EC50 with T. cruzi amastigotes (read-out: Tc pEC50 (converted)) was 79.4 nM. Further, the Cytocidal result in the data set on T. cruzi is “cytostatic behavior; also recorded: no longer cytocidal”.

With `COc1cc(Nc2nc(C(C)C)cc(N(C)C)n2)ccc1F` [Compound 18c], the EC50 with T. cruzi amastigotes (read-out: Tc pEC50 (converted)) is 2000 nM.

For the compound `COc1cc(Nc2nc(C(=O)N3CCCC3)cc(N(C)C)n2)ccc1F` [Compound 18e], the EC50 in the data set on T. cruzi amastigotes (read-out: Tc pEC50 (converted)) is 31600 nM.
